Compounds with a hit are over-represented: about 3.8% of the library has one in this group of screens.
OX1R antag-1 = antagonists of human orexin 1 receptor (OX1R); Orexin/Hypocretin receptor type 1 (Homo sapiens), O43613; OX1R-expressing cells, FRET antagonist read-out; inhibition, % at 6.6 µM; 330,000 tested, 1.8% active; in the data active = inhibition mostly above about 38%, no sharp cut-off; inactive = mostly below about 40%;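 also: 0% = agonist challenge alone and 100% = reference antagonist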
Target sequence (O43613 whole entry, looked up): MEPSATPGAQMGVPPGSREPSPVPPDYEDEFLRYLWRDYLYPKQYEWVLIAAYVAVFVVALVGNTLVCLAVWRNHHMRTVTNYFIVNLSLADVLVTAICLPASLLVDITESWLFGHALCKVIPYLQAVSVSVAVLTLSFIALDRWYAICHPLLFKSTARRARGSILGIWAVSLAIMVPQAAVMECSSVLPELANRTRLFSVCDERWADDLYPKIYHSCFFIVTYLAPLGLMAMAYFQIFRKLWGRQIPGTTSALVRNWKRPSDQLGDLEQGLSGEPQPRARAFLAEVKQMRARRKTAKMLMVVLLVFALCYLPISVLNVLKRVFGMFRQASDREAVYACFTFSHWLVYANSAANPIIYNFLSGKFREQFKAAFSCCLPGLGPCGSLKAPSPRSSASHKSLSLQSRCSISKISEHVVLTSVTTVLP
MPTP inh = mitochondrial permeability transition pore inhibitors, primary screen, biochemical, isolated mouse mitochondria, absorbance; Ca2+ swelling absorbance, 30 min; inhibition, % at 10 µM; 360,000 tested, 1.4% active; AID 602449, 2012;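 active = inhibition of 50% or more, scaled per plate between neutral and stimulator controls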;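 also: 0% = DMSO wells given calcium and 100% = 1 mM EGTA wells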
CHO parental Ca = ATP-evoked calcium signal inhibitors, parental CHO, primary screen, counter-screen for OX1R antagonist project, cell-based, fluorescence, Fluo-8 calcium dye; inhibition, % at 5.6 µM; AID 463079, 2010; parental CHO-K1, ATP-induced calcium, Fluo-8 fluorescence; 330,000 tested, 0.63% active;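 active = inhibition above that plate's mean sample inhibition plus 3 SD, cut at about 26% in these data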;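 also: 0% = ATP-challenged DMSO wells and 100% = DMSO wells without ATP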
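Measured by: calcium-sensitive Fluo-8 fluorescence / Test system: CHO parental line / Controls: ATP-challenged DMSO wells low, unchallenged DMSO wells high / Measure: % inhibition / Compound: single nominal dose of 5.6 µM per compound / Replicates: single well per compound, no replicates / Reagent: ATP as calcium-mobilizing challenge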
GPR7 antag = GPR7 receptor antagonists, primary screen, cell-based, fluorescence, single concentration; Neuropeptides B/W receptor type 1 (Homo sapiens), P48145; GPR7-expressing cells, fluorescence antagonist assay; 290,000 tested, 1.1% active; AID 1861, 2009; inhibition, % at 4.4 µM; in the data active = inhibition above about 16%, passing the limit was not always enough;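 also: cells stimulated with the agonist NPW; 0% = agonist with vehicle and 100% = vehicle without agonist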
OX1R antag-2 = OX1R (HCRTR1) antagonists, primary screen, fluorescence, CHO/OX1R cells, Fluo-8 calcium, orexin A; inhibition, % at 5 µM; Fluo-8 calcium fluorescence; AID 434989, 2010; 330,000 tested, 0.43% active; Orexin/Hypocretin receptor type 1 (Homo sapiens), O43613;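 active = inhibition above its plate's threshold, mean inhibition of all tested compounds on the plate plus 3 SD, cut at about 37% in these data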;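 also: 0% = orexin A challenge wells and 100% = SB-334867-A antagonist wells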
* marks the source's active call; other numbers are inactive results; nt = no result given.

SMILES	OX1R antag-1	MPTP inh	CHO parental Ca	GPR7 antag	OX1R antag-2
Cc1[nH]c2c(C)cccc2c1CCNC(=O)c1ccc2c(c1[N+](=O)[O-])C(=O)c1ccccc1C2=O	75.1	0.5	1.9	-3.3	5.3
CCN(CC(=O)Nc1c(F)cccc1F)C(=O)Cc1csc(-c2ccccc2)n1	63.0*	-2.6	-29.9	nt	-10.0
O=C(Nc1nccs1)c1ccc(-c2ccc(F)cc2)o1	48.2	0.9	-16.2	-8.7	-16.9
Cc1[nH]c(C)c(S(=O)(=O)N2CCN(c3ccc(Cl)cc3)CC2)c1C(=O)N1CCCC1	8.5	-1.7	-1.1	3.2	-0.2
Cc1ccc(NC(=O)C2CCN(C(=O)c3ccc(F)cc3)CC2)nc1	10.3	-0.9	-0.1	nt	-9.3
CCOC(=O)C1(Cc2ccccc2)CCN(Cc2cn(CC(=O)OC)c3ccccc23)CC1	7.3	0.5	-2.8	31.6*	-25.4
O=C(O)c1cnc(-c2ccccc2)nc1Sc1ccccc1Cl	56.0*	8.6	-0.1	-5.0	-22.1
O=c1[nH]c(/C=C\c2cccs2)nc(O)c1[N+](=O)[O-]	64.8*	-0.7	-7.4	-4.0	-0.8
CCc1ccc(NC(=O)c2cc3c(C)nc4ccccc4c3o2)cc1	59.9*	10.9	-33.1	-15.7	-20.4
CCn1c2ccccc2c2cc(NC(=O)c3cccc([N+](=O)[O-])c3)ccc21	76.0*	3.4	-6.4	nt	16.6
CCOc1ccccc1CNCC1CCCO1 (stereo not given)	0.6	-0.9	-13.0	-10.3	-20.9
Cc1ccc(S(=O)(=O)NC(CCC(N)=O)C(=O)NCc2ccc3c(c2)OCO3)c(C)c1 (stereo not given)	nt	-1.8	nt	nt	nt
O=C1/C(=C/c2cccs2)CCC/C1=C\c1cccs1	29.7	-0.1	-15.9	-1.5	-16.0
COc1cc(NC(=O)c2cc3cccc(OC)c3o2)cc(C(=O)Nc2cccc(C(F)(F)F)c2)c1	12.5	14.8	41.9*	nt	24.3
O=[N+]([O-])c1ccc(N=Nc2c(Cl)cc(O)cc2Cl)cc1	58.1*	25.9	66.6*	62.2*	39.1*
CCOC(=O)C(C(=O)OCC)c1cc(Br)c2noc3c2c1C(=O)c1ccccc1-3	51.2	6.8	38.5*	6.3	42.9
O=C(Nc1ccccc1F)C1CCCN(S(=O)(=O)c2cccc3cccnc23)C1 (stereo not given)	35.1*	-1.8	-32.8	6.7	-24.8
O=C(N/N=C/c1ccccn1)c1ccccc1	15.4	-1.7	-3.6	-9.1	-5.4
O=C(NC1CCCC1)c1ccc([N+](=O)[O-])s1	61.1*	-0.1	3.7	-5.3	-33.1
Cc1c(NS(=O)(=O)c2cccc(C(=O)NCc3ccco3)c2)c(=O)n(-c2ccccc2)n1C	nt	0.4	nt	nt	nt
Cc1cc(C)n2nc(SCC(=O)c3ccccc3)nc2n1	14.2	0.3	-4.5	-11.1	-3.2
O=C(CCc1c[nH]c2ccccc12)NCCc1ccc(Cl)cc1	15.3	2.4	-4.8	6.8	-3.0
CC(C)(C)c1ccc(OCCCC(=O)Nc2ccc(S(N)(=O)=O)cc2)cc1	13.8	2.0	-4.3	-3.6	19.7
CCCCNC(=S)NCC(c1ccccc1)c1c[nH]c2ccccc12 (stereo not given)	-1.4	3.7	-18.5	16.9	-18.5
Fc1ccc(C(CCCn2nnc(-c3cccnc3)n2)c2ccc(F)cc2)cc1	41.2	36.4	35.4*	3.2	47.9*
SMILES	OX1R antag-1	MPTP inh	CHO parental Ca	GPR7 antag	OX1R antag-2
COCCn1c(=O)[nH]c2cc(C(=O)N3CCN(c4ccccc4)CC3)ccc2c1=O	16.3	0.1	6.8	-9.0	5.4
COc1ccc2nc3sc(C(=O)NCCN4CCc5ccccc5C4)cc3cc2c1	22.1	1.0	-13.2	-2.3	-18.7
Cc1cc(NC(=O)NN2CCOCC2)nn1-c1c(Cl)cccc1Cl	5.9	1.6	-3.8	-5.6	-15.3
CCc1ccccc1NC(=O)CSc1nc2n[nH]c(C)c2c(=N)n1-c1cccc(OC)c1	46.1*	-1.2	-26.3	-8.8	16.0
Cc1cc(Cl)ccc1NC(=S)NC1CCCC1	-8.7	-0.1	-22.6	-16.9	-18.7
Cc1csc(NC(=O)c2cc([N+](=O)[O-])cc([N+](=O)[O-])c2)n1	63.9*	2.9	3.2	-3.7	-21.8
Cc1oc2c(c1C(=O)NCc1cccnc1)C(=O)c1ccccc1C2=O	45.6*	nt	-7.6	-17.1	-31.7
O=C1Nc2ccc(S(=O)(=O)N3CCCC3C(=O)O)c3cccc1c23 (stereo not given)	37.9*	0.3	-9.4	-4.3	-9.8
CCC(=O)NC(c1cccs1)c1cc(Cl)c2ccccc2c1O (stereo not given)	48.1*	4.6	-11.6	nt	29.2
O=C(/C=C/c1ccccc1)NC(=O)c1ccccc1O	12.3	18.4	2.6	-17.4	-23.6
CCN(CCNC(=O)C1CCN(Cc2nc(-c3ccc(Cl)cc3)oc2C)CC1)c1ccccc1	1.3	-2.8	1.5	53.2*	0.5
CC(N=C1NS(=O)(=O)c2ccccc21)C(=O)NCCCc1ccccc1 (stereo not given)	4.6	2.0	1.5	9.6	-10.6
O=C(Nc1ccccc1N1CCOCC1)c1ccc([N+](=O)[O-])s1	30.9*	0.7	-19.1	nt	-32.1
COc1cccc2c1C(=O)c1c(O)c3c(c(O)c1C2=O)C[C@@](O)(C(=O)CO)C[C@@H]3OC1CC(N)C(O)C(C)O1 (stereo not given in full)	nt	5.3	nt	nt	nt
O=C(NCC1COc2ccccc2O1)C1CCCN(S(=O)(=O)c2cccc3cccnc23)C1 (stereo not given)	55.8*	-3.0	-14.7	-6.5	-23.8
Cc1noc(NS(=O)(=O)c2ccc(NC(=O)C(Cl)(Cl)Cl)cc2)c1C	5.9	-1.1	1.3	-17.9	2.3
CSCCC(NC(=O)c1ccc([N+](=O)[O-])cc1Cl)C(=O)OC1CCCCC1=O (stereo not given)	66.5*	-1.0	-9.5	-9.0	-19.4
COc1cccc2cc(C(=O)NCCN3CCOCC3)c(=O)oc12	39.0*	0.4	-13.5	-6.5	-5.5
O=C(COC(=O)c1n[nH]c2ccccc12)Nc1ccc(S(=O)(=O)N2CCCC2)cc1	35.1	-0.1	17.8	17.4*	28.9
Cc1ccn2c(CC(C)(C)C)c(-c3ccc(F)cc3)nc2c1	nt	-2.6	nt	nt	nt
CC(C)Cn1c(N)c(C(=O)COC(=O)c2ccccc2F)c(=O)n(C)c1=O	14.6	0.5	-5.9	16.8*	-23.2
Cc1cccc2cc(C#N)c(SCC(=O)N3CC(=O)Nc4ccccc43)nc12	70.6*	-3.5	0.1	1.6	14.3
CCCn1c(=N)c(C(=O)NCc2ccc3c(c2)OCO3)cc2c(=O)n3cccc(C)c3nc21	37.3	-2.2	-16.6	-2.3	-26.9
Cc1nn(-c2ccc(Cl)cc2)c(Cl)c1/C=C(\C#N)C(N)=O	10.2	-0.1	-1.4	-8.0	-9.8
O=C(CC1S/C(=N/N=C/c2c[nH]c3ccccc23)NC1=O)Nc1ccccc1 (stereo not given)	14.0	1.1	7.3	18.0*	1.4
O=C(CCCNS(=O)(=O)c1cccc2nsnc12)NC1CCCCC1	80.2*	-0.1	-11.7	3.6	-19.7
